{"source": "ChEMBL document CHEMBL1156729", "about": "“Novel synthesis and pharmacological evaluation as alpha2-adrenoceptor ligands of O-phenylisouronium salts” (Bioorg Med Chem, 2008)", "data": [{"assay": "Displacement of [3H]RX821002 from alpha2 adrenoceptor in human prefrontal cortex neural membrane", "assay_type": "tissue-based", "procedure,_shortened": "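Postmortem human PFC P2 membranes (homogenized in 5 mM Tris–HCl pH 7.4, 1 mM MgCl2, 0.25 M sucrose; stored at −70 °C) incubated in 50 mM Tris–HCl pH 7.5 with 1 nM [3H]RX821002 and competitor (10 concentrations) 30 min at 25 °C. Bound ligand separated by GF/C filtration and counted by scintillation. Non-specific binding with 10^-5 M adrenaline. Ki by one-site nonlinear regression, expressed as pKi.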", "values": [{"smiles": "N=C(N)Oc1ccc(Sc2ccc(OC(=N)N)cc2)cc1", "pKi": 5.1}, {"smiles": "N=C(N)Nc1ccc2c(c1)CCCC2", "pKi": 7.11}, {"smiles": "N=C(N)Oc1ccc(Cc2ccc(O)cc2)cc1", "pKi": 4.98}, {"smiles": "COC1(C2=NCCN2)COc2ccccc2O1", "note": "(stereo unspecified)", "pKi": 9.04}, {"smiles": "Cc1ccc(OC(=N)N)cc1", "pKi": 5.09}, {"smiles": "N=C(N)Oc1ccc2c(c1)CCC2", "pKi": 5.27}, {"smiles": "N=C(N)Oc1ccc(Cc2ccc(OC(=N)N)cc2)cc1", "pKi": 5.4}, {"smiles": "N=C(N)Oc1ccc(Sc2ccc(O)cc2)cc1", "pKi": 4.94}, {"smiles": "N=C(N)Oc1ccc(Oc2ccc(OC(=N)N)cc2)cc1", "pKi": 4.72}, {"smiles": "N=C(N)Oc1ccc(Oc2ccc(O)cc2)cc1", "pKi": 4.49}, {"smiles": "N=C(N)Oc1ccc2c(c1)CCCC2", "pKi": 5.35}]}]}
